Measured values as given in ChEMBL document CHEMBL3046406, “Herbicidal potential of ophiobolins produced by Drechslera gigantea” (2006).
Calls of active or inactive are those of the source. No cut-off for these calls is given here.

Columns and labels:
Assay type in all cases: functional
Bromus sterilis [1] = assay: Herbicidal activity against Bromus sterilis assessed as diameter of leaf necrosis at 250 ug/ml measured after 2 days post compound treatment by leaf puncture assay
In short: (§1)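 Detached leaf segments (about 5 cm) from young greenhouse-grown plants, each with a superficial puncture lesion (0.5 mm) made by glass capillary. Compound dissolved in DMSO, diluted with distilled water (final DMSO 2%), 8 µL droplet applied. Segments held on moist filter paper at 25 °C under continuous fluorescent light (10000 lux). DMSO droplets as control. Necrosis scored visually on a 0–3 scale at day 2.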

Setaria viridis [2] = assay: Herbicidal activity against Setaria viridis assessed as diameter of leaf necrosis at 250 ug/ml measured after 2 days post compound treatment by leaf puncture assay; in short: as §1
Echinochloa crus-galli [3] = assay: Herbicidal activity against Echinochloa crus-galli (barnyard grass) assessed as diameter of leaf necrosis at 250 ug/ml measured after 2 days post compound treatment by leaf puncture assay; in short: as §1
Oloptum miliaceum [4] = assay: Herbicidal activity against Piptatherum miliaceum assessed as diameter of leaf necrosis at 100 ug/ml measured after 2 days post compound treatment by leaf puncture assay; in short: as §1
Digitaria sanguinalis [5] = assay: Herbicidal activity against Digitaria sanguinalis (hairy crabgrass) assessed as diameter of leaf necrosis at 100 ug/ml measured after 2 days post compound treatment by leaf puncture assay; in short: as §1
Setaria viridis [6] = assay: Herbicidal activity against Setaria viridis assessed as diameter of leaf necrosis at 50 ug/ml measured after 2 days post compound treatment by leaf puncture assay; in short: as §1
Amaranthus retroflexus [7] = assay: Herbicidal activity against Amaranthus retroflexus assessed as diameter of leaf necrosis at 250 ug/ml measured after 2 days post compound treatment by leaf puncture assay; in short: as §1
Amaranthus retroflexus [8] = assay: Herbicidal activity against Amaranthus retroflexus assessed as diameter of leaf necrosis at 50 ug/ml measured after 2 days post compound treatment by leaf puncture assay; in short: as §1
Chenopodium album [9] = assay: Herbicidal activity against Chenopodium album assessed as diameter of leaf necrosis at 100 ug/ml measured after 2 days post compound treatment by leaf puncture assay; in short: as §1
Setaria viridis [10] = assay: Herbicidal activity against Setaria viridis assessed as diameter of leaf necrosis at 100 ug/ml measured after 2 days post compound treatment by leaf puncture assay; in short: as §1
[11] = test system: Avena sterilis subsp. ludoviciana; assay: Herbicidal activity against Avena sterilis subsp. ludoviciana assessed as diameter of leaf necrosis at 250 ug/ml measured after 2 days post compound treatment by leaf puncture assay; in short: as §1
Oloptum miliaceum [12] = assay: Herbicidal activity against Piptatherum miliaceum assessed as diameter of leaf necrosis at 50 ug/ml measured after 2 days post compound treatment by leaf puncture assay; in short: as §1
Digitaria sanguinalis [13] = assay: Herbicidal activity against Digitaria sanguinalis (hairy crabgrass) assessed as diameter of leaf necrosis at 50 ug/ml measured after 2 days post compound treatment by leaf puncture assay; in short: as §1
Bromus sterilis [14] = assay: Herbicidal activity against Bromus sterilis assessed as diameter of leaf necrosis at 100 ug/ml measured after 2 days post compound treatment by leaf puncture assay; in short: as §1
Convolvulus arvensis [15] = assay: Herbicidal activity against Convolvulus arvensis assessed as diameter of leaf necrosis at 250 ug/ml measured after 2 days post compound treatment by leaf puncture assay; in short: as §1
[16] = test system: Avena sterilis subsp. ludoviciana; assay: Herbicidal activity against Avena sterilis subsp. ludoviciana assessed as diameter of leaf necrosis at 100 ug/ml measured after 2 days post compound treatment by leaf puncture assay; in short: as §1
Convolvulus arvensis [17] = assay: Herbicidal activity against Convolvulus arvensis assessed as diameter of leaf necrosis at 100 ug/ml measured after 2 days post compound treatment by leaf puncture assay; in short: as §1
Cynodon dactylon [18] = assay: Herbicidal activity against Cynodon dactylon assessed as diameter of leaf necrosis at 50 ug/ml measured after 2 days post compound treatment by leaf puncture assay; in short: as §1
Phalaris canariensis [19] = assay: Herbicidal activity against Phalaris canariensis assessed as diameter of leaf necrosis at 250 ug/ml measured after 2 days post compound treatment by leaf puncture assay; in short: as §1
Diplotaxis erucoides [20] = assay: Herbicidal activity against Diplotaxis erucoides assessed as diameter of leaf necrosis at 100 ug/ml measured after 2 days post compound treatment by leaf puncture assay; in short: as §1
Phalaris canariensis [21] = assay: Herbicidal activity against Phalaris canariensis assessed as diameter of leaf necrosis at 100 ug/ml measured after 2 days post compound treatment by leaf puncture assay; in short: as §1
Echinochloa crus-galli [22] = assay: Herbicidal activity against Echinochloa crus-galli (barnyard grass) assessed as diameter of leaf necrosis at 100 ug/ml measured after 2 days post compound treatment by leaf puncture assay; in short: as §1
Sonchus oleraceus [23] = assay: Herbicidal activity against Sonchus oleraceus assessed as diameter of leaf necrosis at 250 ug/ml measured after 2 days post-compound treatment by leaf puncture assay; in short: as §1
Sonchus oleraceus [24] = assay: Herbicidal activity against Sonchus oleraceus assessed as diameter of leaf necrosis at 50 ug/ml measured after 2 days post-compound treatment by leaf puncture assay; in short: as §1
Phalaris canariensis [25] = assay: Herbicidal activity against Phalaris canariensis assessed as diameter of leaf necrosis at 50 ug/ml measured after 2 days post compound treatment by leaf puncture assay; in short: as §1
Cynodon dactylon [26] = assay: Herbicidal activity against Cynodon dactylon assessed as diameter of leaf necrosis at 100 ug/ml measured after 2 days post compound treatment by leaf puncture assay; in short: as §1
Echinochloa crus-galli [27] = assay: Herbicidal activity against Echinochloa crus-galli (barnyard grass) assessed as diameter of leaf necrosis at 50 ug/ml measured after 2 days post compound treatment by leaf puncture assay; in short: as §1
Cynodon dactylon [28] = assay: Herbicidal activity against Cynodon dactylon assessed as diameter of leaf necrosis at 250 ug/ml measured after 2 days post compound treatment by leaf puncture assay; in short: as §1
Amaranthus retroflexus [29] = assay: Herbicidal activity against Amaranthus retroflexus assessed as diameter of leaf necrosis at 100 ug/ml measured after 2 days post compound treatment by leaf puncture assay; in short: as §1
Diplotaxis erucoides [30] = assay: Herbicidal activity against Diplotaxis erucoides assessed as diameter of leaf necrosis at 250 ug/ml measured after 2 days post compound treatment by leaf puncture assay; in short: as §1
[31] = test system: Avena sterilis subsp. ludoviciana; assay: Herbicidal activity against Avena sterilis subsp. ludoviciana assessed as diameter of leaf necrosis at 50 ug/ml measured after 2 days post compound treatment by leaf puncture assay; in short: as §1
Diplotaxis erucoides [32] = assay: Herbicidal activity against Diplotaxis erucoides assessed as diameter of leaf necrosis at 50 ug/ml measured after 2 days post compound treatment by leaf puncture assay; in short: as §1
Oloptum miliaceum [33] = assay: Herbicidal activity against Piptatherum miliaceum assessed as diameter of leaf necrosis at 250 ug/ml measured after 2 days post compound treatment by leaf puncture assay; in short: as §1
Chenopodium album [34] = assay: Herbicidal activity against Chenopodium album assessed as diameter of leaf necrosis at 250 ug/ml measured after 2 days post compound treatment by leaf puncture assay; in short: as §1
Convolvulus arvensis [35] = assay: Herbicidal activity against Convolvulus arvensis assessed as diameter of leaf necrosis at 50 ug/ml measured after 2 days post compound treatment by leaf puncture assay; in short: as §1
Sonchus oleraceus [36] = assay: Herbicidal activity against Sonchus oleraceus assessed as diameter of leaf necrosis at 100 ug/ml measured after 2 days post-compound treatment by leaf puncture assay; in short: as §1
Digitaria sanguinalis [37] = assay: Herbicidal activity against Digitaria sanguinalis (hairy crabgrass) assessed as diameter of leaf necrosis at 250 ug/ml measured after 2 days post compound treatment by leaf puncture assay; in short: as §1
Chenopodium album [38] = assay: Herbicidal activity against Chenopodium album assessed as diameter of leaf necrosis at 50 ug/ml measured after 2 days post compound treatment by leaf puncture assay; in short: as §1
Bromus sterilis [39] = assay: Herbicidal activity against Bromus sterilis assessed as diameter of leaf necrosis at 50 ug/ml measured after 2 days post compound treatment by leaf puncture assay; in short: as §1

| SMILES | Activity (Bromus sterilis [1]) [mm] | Activity (Setaria viridis [2]) [mm] | Activity (Echinochloa crus-galli [3]) [mm] | Activity (Oloptum miliaceum [4]) [mm] | Activity (Digitaria sanguinalis [5]) [mm] | Activity (Setaria viridis [6]) [mm] | Activity (Amaranthus retroflexus [7]) | Activity (Amaranthus retroflexus [8]) | Activity (Chenopodium album [9]) [mm] | Activity (Setaria viridis [10]) [mm] | Activity [11] | Activity (Oloptum miliaceum [12]) [mm] | Activity (Digitaria sanguinalis [13]) | Activity (Bromus sterilis [14]) [mm] | Activity (Convolvulus arvensis [15]) | Activity [16] | Activity (Convolvulus arvensis [17]) | Activity (Cynodon dactylon [18]) | Activity (Phalaris canariensis [19]) [mm] | Activity (Diplotaxis erucoides [20]) [mm] | further results |
| --- | --- | --- | --- | --- | --- | --- | --- | --- | --- | --- | --- | --- | --- | --- | --- | --- | --- | --- | --- | --- | --- |
| CC(C)=C[C@H]1C[C@H](C)[C@]2(CC[C@]3(C)C[C@H]4[C@@H](C(=O)C[C@@]4(C)O)/C(C=O)=C\C[C@H]32)O1 [6-EPI-OHPIOBOLIN A] | 2 | >3 | 2 | 1 | 2 | >3 | 1 mm | 1 mm | 2 | >3 | 2 mm | 1 | 2 mm | 1 | 2 mm | 2 mm | 2 mm | inactive | >3 | 2 | Activity (Phalaris canariensis [21]): 2 mm; Activity (Echinochloa crus-galli [22]): 2 mm; Activity (Sonchus oleraceus [23]): >3 mm; Activity (Sonchus oleraceus [24]): >3 mm; Activity (Phalaris canariensis [25]): 1 mm; Activity (Cynodon dactylon [26]): 1 mm; Activity (Echinochloa crus-galli [27]): 1 mm; Activity (Cynodon dactylon [28]): 2 mm; Activity (Amaranthus retroflexus [29]): 1 mm; Activity (Diplotaxis erucoides [30]): 2 mm; Activity [31]: 2 mm; Activity (Diplotaxis erucoides [32]): 2 mm; Activity (Oloptum miliaceum [33]): 2 mm; Activity (Chenopodium album [34]): >3 mm; Activity (Convolvulus arvensis [35]): 2 mm; Activity (Sonchus oleraceus [36]): >3 mm; Activity (Digitaria sanguinalis [37]): >3 mm; Activity (Chenopodium album [38]): 2 mm; Activity (Bromus sterilis [39]): 1 mm |
| CC(C)=C[C@H]1C[C@H](C)[C@]2(CC[C@]3(C)C[C@@H]4C(C)=CC(=O)[C@H]4/C(C=O)=C\C[C@H]32)O1 [3-ANHYDRO-6-EPI-OPHIOBOLIN A] | 1 | 2 | 1 | 1 | 1 | 2 | inactive | inactive | 1 | 2 | inactive | 1 | inactive | 1 | inactive | inactive | inactive | inactive | 1 | >3 | Activity (Phalaris canariensis [21]): 1 mm; Activity (Echinochloa crus-galli [22]): 1 mm; Activity (Sonchus oleraceus [23]): 1 mm; Activity (Sonchus oleraceus [24]): inactive; Activity (Phalaris canariensis [25]): 1 mm; Activity (Cynodon dactylon [26]): inactive; Activity (Echinochloa crus-galli [27]): 1 mm; Activity (Cynodon dactylon [28]): inactive; Activity (Amaranthus retroflexus [29]): inactive; Activity (Diplotaxis erucoides [30]): >3 mm; Activity [31]: inactive; Activity (Diplotaxis erucoides [32]): 2 mm; Activity (Oloptum miliaceum [33]): 1 mm; Activity (Chenopodium album [34]): 1 mm; Activity (Convolvulus arvensis [35]): inactive; Activity (Sonchus oleraceus [36]): 1 mm; Activity (Digitaria sanguinalis [37]): 1 mm; Activity (Chenopodium album [38]): inactive; Activity (Bromus sterilis [39]): 1 mm |
| CC(C)=C[C@H]1C[C@H](C)[C@]2(CC[C@]3(C)C[C@H]4[C@H](C(=O)C[C@@]4(C)O)/C(C=O)=C\C[C@H]32)O1 [OPHIOBOLIN A] | >3 | >3 | >3 | 2 | >3 | >3 | >3 mm | 2 mm | 2 | >3 | >3 mm | 1 | >3 mm | 2 | 2 mm | >3 mm | 2 mm | inactive | >3 | 2 | Activity (Phalaris canariensis [21]): >3 mm; Activity (Echinochloa crus-galli [22]): >3 mm; Activity (Sonchus oleraceus [23]): >3 mm; Activity (Sonchus oleraceus [24]): >3 mm; Activity (Phalaris canariensis [25]): >3 mm; Activity (Cynodon dactylon [26]): inactive; Activity (Echinochloa crus-galli [27]): >3 mm; Activity (Cynodon dactylon [28]): 1 mm; Activity (Amaranthus retroflexus [29]): 2 mm; Activity (Diplotaxis erucoides [30]): 2 mm; Activity [31]: >3 mm; Activity (Diplotaxis erucoides [32]): 2 mm; Activity (Oloptum miliaceum [33]): >3 mm; Activity (Chenopodium album [34]): >3 mm; Activity (Convolvulus arvensis [35]): 2 mm; Activity (Sonchus oleraceus [36]): >3 mm; Activity (Digitaria sanguinalis [37]): >3 mm; Activity (Chenopodium album [38]): 2 mm; Activity (Bromus sterilis [39]): 1 mm |
